Assay results reported in ChEMBL document CHEMBL1275486, “Kinetic characterization of VIM-7, a divergent member of the VIM metallo-beta-lactamase family” (Antimicrob Agents Chemother, 2008).

What was measured:
Settings in all cases: 81-11963
[1] = system: O=C(Cc1cccs1)N[C@@H]1C(=O)N2C(C(=O)O)=C(/C=C/c3ccc([N+](=O)[O-])cc3[N+](=O)[O-])CS[C@H]12; assay: (§1) Activity of Pseudomonas aeruginosa beta-lactamase VIM-2 by spectrophotometry
In short: (§2)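 Recombinant enzyme was expressed in E. coli BL21(DE3) from pET-26b and purified from the periplasm to >99%, with concentration taken from A280. Hydrolysis was followed spectrophotometrically at 25°C in 50 mM sodium cacodylate pH 7.0 with 100 μM ZnCl2 and 0.1 mg/ml BSA. Km and kcat came from initial velocity versus substrate concentration. Some Km values were taken as competitive Ki against nitrocefin reporter.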

[2] = system: CC(=O)OCC1=C(C(=O)O)N2C(=O)[C@@H](NC(=O)Cc3cccs3)[C@H]2SC1; assay: as §1; in short: as §2
[3] = system: C[C@@H](O)[C@H]1C(=O)N2C(C(=O)O)=C(S[C@@H]3CN[C@H](C(=O)N(C)C)C3)[C@H](C)[C@H]12; assay: as §1; in short: as §2
[4] = system: CC1(C)S[C@@H]2[C@H](NC(=O)[C@H](N)c3ccccc3)C(=O)N2[C@H]1C(=O)O; assay: as §1; in short: as §2
[5] = system: CC(C)(O/N=C(\C(=O)N[C@@H]1C(=O)N2C(C(=O)[O-])=C(C[n+]3ccccc3)CS[C@H]12)c1csc(N)n1)C(=O)O; assay: as §1; in short: as §2
[6] = system: C[C@@H](O)[C@H]1C(=O)N2C(C(=O)O)=C(S[C@@H]3CN[C@H](C(=O)Nc4cccc(C(=O)O)c4)C3)[C@H](C)[C@H]12; assay: as §1; in short: as §2
[7] = system: CC1(C)[C@H](C(=O)O)N2C(=O)C[C@H]2S1(=O)=O; assay: as §1; in short: as §2
[8] = system: CO/N=C(\C(=O)N[C@@H]1C(=O)N2C(C(=O)O)=C(COC(C)=O)CS[C@H]12)c1csc(N)n1; assay: as §1; in short: as §2
[9] = system: CCN1CCN(C(=O)N[C@@H](C(=O)N[C@@H]2C(=O)N3[C@@H]2SC(C)(C)[C@@H]3C(=O)O)c2ccccc2)C(=O)C1=O; assay: as §1; in short: as §2
[10] = system: CO[C@@]1(NC(=O)C(C(=O)O)c2ccc(O)cc2)C(=O)N2C(C(=O)O)=C(CSc3nnnn3C)CO[C@@H]21; assay: as §1; in short: as §2
[11] = system: Cc1onc(-c2ccccc2Cl)c1C(=O)N[C@@H]1C(=O)N2[C@@H]1SC(C)(C)[C@@H]2C(=O)O; assay: as §1; in short: as §2
[12] = system: O=C(Cc1cccs1)N[C@@H]1C(=O)N2C(C(=O)[O-])=C(C[n+]3ccccc3)CS[C@H]12; assay: as §1; in short: as §2
[13] = system: CO[C@@]1(NC(=O)Cc2cccs2)C(=O)N2C(C(=O)O)=C(COC(N)=O)CS[C@@H]21; assay: as §1; in short: as §2
[14] = system: CO/N=C(\C(=O)N[C@@H]1C(=O)N2C(C(=O)[O-])=C(C[N+]3(C)CCCC3)CS[C@H]12)c1csc(N)n1; assay: as §1; in short: as §2
[15] = system: CC1(C)S[C@@H]2[C@H](NC(=O)Cc3ccccc3)C(=O)N2[C@H]1C(=O)O; assay: as §1; in short: as §2
[16] = system: CC1(C)S[C@@H]2[C@H](NC(=O)C(C(=O)O)c3ccccc3)C(=O)N2[C@H]1C(=O)O; assay: as §1; in short: as §2
[17] = system: CO/N=C(\C(=O)N[C@@H]1C(=O)N2C(C(=O)O)=C(COC(N)=O)CS[C@H]12)c1ccco1; assay: as §1; in short: as §2
[18] = system: C[C@]1(Cn2ccnn2)[C@H](C(=O)O)N2C(=O)C[C@H]2S1(=O)=O; assay: as §1; in short: as §2
[19] = system: C[C@H]1[C@H](NC(=O)/C(=N\OC(C)(C)C(=O)O)c2csc(N)n2)C(=O)N1S(=O)(=O)O; assay: as §1; in short: as §2
[20] = system: CC1(C)S[C@@H]2[C@H](NC(=O)[C@H](NC(=O)N3CCNC3=O)c3ccccc3)C(=O)N2[C@H]1C(=O)O; assay: as §1; in short: as §2
[21] = system: O=C(O)[C@H]1/C(=C/CO)O[C@@H]2CC(=O)N21; assay: as §1; in short: as §2
[22] = system: O=C(Cc1cccs1)N[C@@H]1C(=O)N2C(C(=O)O)=C(/C=C/c3ccc([N+](=O)[O-])cc3[N+](=O)[O-])CS[C@H]12; assay: (§3) Ratio of Kcat to Km for Pseudomonas aeruginosa beta-lactamase VIM-2 by spectrophotometry; in short: as §2
[23] = system: CC(=O)OCC1=C(C(=O)O)N2C(=O)[C@@H](NC(=O)Cc3cccs3)[C@H]2SC1; assay: as §3; in short: as §2
[24] = system: C[C@@H](O)[C@H]1C(=O)N2C(C(=O)O)=C(S[C@@H]3CN[C@H](C(=O)N(C)C)C3)[C@H](C)[C@H]12; assay: as §3; in short: as §2
[25] = system: CC1(C)S[C@@H]2[C@H](NC(=O)[C@H](N)c3ccccc3)C(=O)N2[C@H]1C(=O)O; assay: as §3; in short: as §2
[26] = system: CC(C)(O/N=C(\C(=O)N[C@@H]1C(=O)N2C(C(=O)[O-])=C(C[n+]3ccccc3)CS[C@H]12)c1csc(N)n1)C(=O)O; assay: as §3; in short: as §2
[27] = system: C[C@@H](O)[C@H]1C(=O)N2C(C(=O)O)=C(S[C@@H]3CN[C@H](C(=O)Nc4cccc(C(=O)O)c4)C3)[C@H](C)[C@H]12; assay: as §3; in short: as §2
[28] = system: CC1(C)[C@H](C(=O)O)N2C(=O)C[C@H]2S1(=O)=O; assay: as §3; in short: as §2
[29] = system: CO/N=C(\C(=O)N[C@@H]1C(=O)N2C(C(=O)O)=C(COC(C)=O)CS[C@H]12)c1csc(N)n1; assay: as §3; in short: as §2
[30] = system: CCN1CCN(C(=O)N[C@@H](C(=O)N[C@@H]2C(=O)N3[C@@H]2SC(C)(C)[C@@H]3C(=O)O)c2ccccc2)C(=O)C1=O; assay: as §3; in short: as §2
[31] = system: CO[C@@]1(NC(=O)C(C(=O)O)c2ccc(O)cc2)C(=O)N2C(C(=O)O)=C(CSc3nnnn3C)CO[C@@H]21; assay: as §3; in short: as §2
[32] = system: Cc1onc(-c2ccccc2Cl)c1C(=O)N[C@@H]1C(=O)N2[C@@H]1SC(C)(C)[C@@H]2C(=O)O; assay: as §3; in short: as §2
[33] = system: O=C(Cc1cccs1)N[C@@H]1C(=O)N2C(C(=O)[O-])=C(C[n+]3ccccc3)CS[C@H]12; assay: as §3; in short: as §2
[34] = system: CO[C@@]1(NC(=O)Cc2cccs2)C(=O)N2C(C(=O)O)=C(COC(N)=O)CS[C@@H]21; assay: as §3; in short: as §2
[35] = system: CO/N=C(\C(=O)N[C@@H]1C(=O)N2C(C(=O)[O-])=C(C[N+]3(C)CCCC3)CS[C@H]12)c1csc(N)n1; assay: as §3; in short: as §2
[36] = system: CC1(C)S[C@@H]2[C@H](NC(=O)Cc3ccccc3)C(=O)N2[C@H]1C(=O)O; assay: as §3; in short: as §2
[37] = system: CC1(C)S[C@@H]2[C@H](NC(=O)C(C(=O)O)c3ccccc3)C(=O)N2[C@H]1C(=O)O; assay: as §3; in short: as §2
[38] = system: CO/N=C(\C(=O)N[C@@H]1C(=O)N2C(C(=O)O)=C(COC(N)=O)CS[C@H]12)c1ccco1; assay: as §3; in short: as §2
[39] = system: C[C@]1(Cn2ccnn2)[C@H](C(=O)O)N2C(=O)C[C@H]2S1(=O)=O; assay: as §3; in short: as §2
[40] = system: CC1(C)S[C@@H]2[C@H](NC(=O)[C@H](NC(=O)N3CCNC3=O)c3ccccc3)C(=O)N2[C@H]1C(=O)O; assay: as §3; in short: as §2
[41] = system: O=C(O)[C@H]1/C(=C/CO)O[C@@H]2CC(=O)N21; assay: as §3; in short: as §2

Q: What does the source list for “Beta-lactamase VIM-2 (Pseudomonas aeruginosa) (from UniProt Q9K2N0)”?
A: Km [1]: 18 µM; kcat [1]: 770 s⁻¹; Km [2]: 11 µM; kcat [2]: 130 s⁻¹; Km [3]: 2 µM; kcat [3]: 5 s⁻¹; Km [4]: 90 µM; kcat [4]: 125 s⁻¹; Km [5]: 72 µM; kcat [5]: 3.6 s⁻¹; Km [6]: 9 µM; kcat [6]: 0.2 s⁻¹; Km [7]: 320 µM; kcat [7]: 23 s⁻¹; Km [8]: 12 µM; kcat [8]: 70 s⁻¹; Km [9]: 125 µM; kcat [9]: 300 s⁻¹; Km [10]: 55 µM; kcat [10]: 90 s⁻¹; Km [11]: 250 µM; kcat [11]: 350 s⁻¹; Km [12]: 50 µM; kcat [12]: 140 s⁻¹; Km [13]: 13 µM; kcat [13]: 15 s⁻¹; Km [14]: > 400 µM; kcat [14]: > 40 s⁻¹; Km [15]: 70 µM; kcat [15]: 280 s⁻¹; Km [16]: 205 µM; kcat [16]: 185 s⁻¹; Km [17]: 20 µM; kcat [17]: 8 s⁻¹; Km [18]: 875 µM; kcat [18]: 28 s⁻¹; Km [19]: > 1000 µM; kcat [19]: < 0.01 s⁻¹; Km [20]: 200 µM; kcat [20]: 200 s⁻¹; Km [21]: > 5000 µM; kcat [21]: 5.4 s⁻¹; kcat/Km [22]: 4.28e+07 M⁻¹ s⁻¹; kcat/Km [23]: 1.2e+07 M⁻¹ s⁻¹; kcat/Km [24]: 2.5e+06 M⁻¹ s⁻¹; kcat/Km [25]: 1.4e+06 M⁻¹ s⁻¹; kcat/Km [26]: 50000 M⁻¹ s⁻¹; kcat/Km [27]: 22000 M⁻¹ s⁻¹; kcat/Km [28]: 72000 M⁻¹ s⁻¹; kcat/Km [29]: 5.8e+06 M⁻¹ s⁻¹; kcat/Km [30]: 2.4e+06 M⁻¹ s⁻¹; kcat/Km [31]: 1.6e+06 M⁻¹ s⁻¹; kcat/Km [32]: 1.4e+06 M⁻¹ s⁻¹; kcat/Km [33]: 2.8e+06 M⁻¹ s⁻¹; kcat/Km [34]: 1.2e+06 M⁻¹ s⁻¹; kcat/Km [35]: 100000 M⁻¹ s⁻¹; kcat/Km [36]: 4e+06 M⁻¹ s⁻¹; kcat/Km [37]: 900000 M⁻¹ s⁻¹; kcat/Km [38]: 400000 M⁻¹ s⁻¹; kcat/Km [39]: 32000 M⁻¹ s⁻¹; kcat/Km [40]: 1e+06 M⁻¹ s⁻¹; kcat/Km [41]: 1100 M⁻¹ s⁻¹
